# Measurements reported in ChEMBL document CHEMBL4828745, “Discovery and Structure-Activity Relationships of Quinazolinone-2-carboxamide Derivatives as Novel Orally Efficacious Antimalarials” (J Med Chem, 2021).
# What was measured:
# Plasmodium falciparum [1] = test: Antiplasmodial activity against Plasmodium falciparum 3D7 infected in human erythrocyte assessed as intraerythrocytic growth inhibition incubated for 72 hrs by DAPI-staining based imaging analysis; format: functional, organism-based; conditions: 3D7, 72 h
# Summary of the method: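 P. falciparum 3D7 cultured in RPMI1640 with hypoxanthine, HEPES, 2.5 mg/mL AlbuMAX II and 5% human serum. Sorbitol-synchronized rings exposed 72 h at 37 °C under 5% CO2/5% O2, then DAPI-stained with saponin/Triton X-100 for 8 h in the dark. High-content imaging with spot detection. Duplicate points. Reference antimalarials run in each assay.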
# [2] = Cytotoxicity against human HEK293 cells assessed as cell viability incubated for 72 hrs by Alamar blue assay; format: cell-based
# Summary of the method: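 HEK293 cells handled with the same incubation, compound addition and timing as the 72 h parasite assay. Alamar Blue, diluted in growth medium, was incubated 4 h at 37 °C/5% CO2, then 20 h at room temperature before plate read.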
# [3] = Intrinsic clearance in mouse liver microsomes at […] by LC-MS/MS analysis; format: ADME, Microsome
# Summary of the method: (§1)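 Liver microsomes (human, mouse or rat) at 0.4 mg/mL protein, 37 °C, with an NADPH-regenerating system. Compound at 0.25 or 0.5 μM. Acetonitrile/diazepam quench, LC-MS quantitation. CLint from the first-order degradation rate constant.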
# [4] = Apparent permeability of the compound from apical to basolateral side in human Caco-2 cells at 20 uM measured after 120 mins by LC-MS analysis; format: ADME, cell-based
# Summary of the method: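 Caco-2 monolayers, apical-to-basolateral direction, in pH 7.4 HBSS with 20 mM HEPES on both sides. Donor at nominal 20 μM, 0.1% DMSO final. Flux followed over 120 min. Quantified by LC-MS with mass balance to derive Papp.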
# [5] = Intrinsic clearance in rat liver microsomes at […] by LC-MS/MS analysis; format: ADME, Microsome; summary of the method: as §1
# [6] = Kinetic solubility of the compound in pH 6.5 phosphate buffer by nephelometry; format: physicochemical; conditions: read-out: Kinetic_solubility
# Summary of the method: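 DMSO stock spiked into pH 6.5 phosphate buffer (1% DMSO final). After 30 min, solubility range estimated by nephelometry.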
# [7] = Intrinsic clearance in human liver microsomes at […] by LC-MS/MS analysis; format: ADME, Microsome; summary of the method: as §1
# Plasmodium falciparum [8] = test: Antimalarial activity against Plasmodium falciparum TM90C2b harbouring Pf-crt, Pf-mdrl,Pfd-hfr, Pf-cytbQ0 mutated loci assessed as inhibition of parasite growth incubated for […] by [3H]hypoxanthine incorporation assay based liquid scintillation counting method; format: functional, organism-based
# Summary of the method: (§2)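 Drug-resistant laboratory P. falciparum strains were compared against the sensitive strain NF54. Growth inhibition was read by a modified [3H]hypoxanthine incorporation assay over 72 h. IC50 is the mean of two independent biological replicates. Chloroquine and artesunate served as controls.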
# Plasmodium falciparum [9] = test: Antimalarial activity against Plasmodium falciparum Cam3.1 harbouring Pf-crt, Pf-mdrl,Pf-dhfr, Pf-dhps, pf-kelch13 mutated loci assessed as inhibition of parasite growth incubated for […] by [3H]hypoxanthine incorporation assay based liquid scintillation counting method; format: functional, organism-based; summary of the method: as §2
# Plasmodium falciparum [10] = test: Antimalarial activity against Plasmodium falciparum Dd2 harbouring Pf-crt, Pf-mdrl,Pf-dhfr, Pf-dhps mutated loci assessed as inhibition of parasite growth incubated for […] by [3H]hypoxanthine incorporation assay based liquid scintillation counting method; format: functional, organism-based; summary of the method: as §2
Structure (SMILES),IC50 (Plasmodium falciparum [1]) [µM],CC50 at 72 h [2] [µM],other results
CCc1cccc(CNC(=O)c2nc3ccc(OC)c(COCc4ccc(C(=O)O)cc4)c3c(=O)[nH]2)c1,> 20,> 20,
CCc1cccc(C(C)NC(=O)c2nc3cccc(COCc4ccc(C(=O)O)cc4)c3c(=O)[nH]2)c1 (stereo unspecified),5.94,> 20,
CC(C)c1cccc(CNC(=O)c2nc3ccc(F)c(OCCc4ccc(C(=O)O)cc4)c3c(=O)[nH]2)c1,1.16,> 20,
O=C(O)c1ccc(CCOc2c(F)ccc3nc(C(=O)NCC4CCCCC4)[nH]c(=O)c23)cc1,> 20,> 20,"CLH [3]: 62 uL/ml.millig; Papp A→B at 2 h, 20 µM [4]: 32 ×10⁻⁶ cm/s; CLH [5]: 740 uL/ml.millig; solubility kinetic [6]: < 1.6 µg/mL; CLH [7]: 7 uL/ml.millig"
CCNC(=O)c1ccc(CCOc2c(F)ccc3nc(C(=O)NCc4cccc(CC)c4)[nH]c(=O)c23)cc1,> 20,> 20,
COc1cccc(CNC(=O)c2nc3ccc(F)c(OCCc4ccc(N)cc4)c3c(=O)[nH]2)c1,> 20,> 20,
COc1cccc(CNC(=O)c2nc3cccc(COCc4ccc(C(=O)O)cc4)c3c(=O)[nH]2)c1,0.18,> 20,
COc1cccc(CNC(=O)c2nc3ccc(F)c(OCCc4ccccc4)c3c(=O)[nH]2)c1,> 20,> 20,
CCc1cccc(CNC(=O)c2nc3cccc(CSCc4ccc(C(=O)O)cc4)c3c(=O)[nH]2)c1,5.54,> 20,
O=C(O)c1ccc(CCOc2c(F)ccc3nc(C(=O)NCc4cccc(C5CC5)c4)[nH]c(=O)c23)cc1,4.76,> 20,
CCc1cccc(CNC(=O)c2nc3cccc(COc4ccc(CC(=O)O)cc4)c3c(=O)[nH]2)c1,> 20,> 20,
CCc1cccc(CNC(=O)c2nc3ccc(F)c(OCCc4ccc(C(N)=O)cc4)c3c(=O)[nH]2)c1,> 20,> 20,
CCc1cccc(CNC(=O)c2nc3ccc(F)c(OCCc4ccc(C(=O)O)cc4)c3c(=O)[nH]2)c1,0.42,> 20,"CLH [3]: 69 uL/ml.millig; Papp A→B at 2 h, 20 µM [4]: 44 ×10⁻⁶ cm/s; CLH [5]: 485 uL/ml.millig; solubility kinetic [6]: 12.5 µg/mL"
CCc1ccc(CNC(=O)c2nc3ccc(F)c(OCCc4ccc(C(=O)O)cc4)c3c(=O)[nH]2)cc1,1.16,> 20,
CCc1cncc(CNC(=O)c2nc3cccc(COCc4ccc(C(=O)O)cc4)c3c(=O)[nH]2)c1,0.55,> 20,CLH [5]: 78 uL/ml.millig; solubility kinetic [6]: 1.6 µg/mL; CLH [7]: 13 uL/ml.millig
O=C(O)c1ccc(COCc2cccc3nc(C(=O)NCc4ccccc4)[nH]c(=O)c23)cc1,0.28,> 20,
CCc1cccc(CNC(=O)c2nc3cc(COCc4ccc(C(=O)O)cc4)ccc3c(=O)[nH]2)c1,> 20,> 20,
CCN(CC)CCCC(C)Nc1ccnc2cc(Cl)ccc12 (stereo unspecified) [CHLOROQUINE],,,IC50 (Plasmodium falciparum [8]): 0.067 µM; IC50 (Plasmodium falciparum [9]): 0.16 µM; IC50 (Plasmodium falciparum [10]): 0.01 µM
O=C(O)c1ccc(COCc2cccc3nc(C(=O)NCc4cccc(C(F)(F)F)c4)[nH]c(=O)c23)cc1,0.41,> 20,CLH [5]: 42 uL/ml.millig; CLH [7]: 7 uL/ml.millig
O=C(O)c1ccc(CCOc2c(F)ccc3nc(C(=O)NCc4cccc(OCC5CC5)c4)[nH]c(=O)c23)cc1,1.67,> 20,
CCc1cccc(CNC(=O)c2nc3cccc(COc4ccc(C(=O)O)cc4)c3c(=O)[nH]2)c1,> 20,> 20,
CCc1cccc(CNC(=O)c2nc3c(COCc4ccc(C(=O)O)cc4)cccc3c(=O)[nH]2)c1,> 20,> 20,
CCc1cccc(CNC(=O)c2nc3ccc(F)c(COc4ccc(C(=O)O)cc4)c3c(=O)[nH]2)c1,6.97,> 20,
